Results: ChEMBL document CHEMBL4049427, “Use of Molecular Modeling to Design Selective NTS2 Neurotensin Analogues” (J Med Chem, 2017)
Square brackets hold non-standard residues; d marks the D form. Peptide text beside a SMILES is read from it. ξ: configuration not given here. ξOrn = NCCCC(N)C(=O)O

Experiments:
[1] = biological target: T1, Neurotensin receptor type 2 (Homo sapiens, UniProt O95665); assay: Displacement of 125I-[Tyr3]-NT from human NTS2 receptor expressed in human 1321N1 cell membranes after 30 mins by gamma counting analysis
T1 sequence (O95665 whole entry): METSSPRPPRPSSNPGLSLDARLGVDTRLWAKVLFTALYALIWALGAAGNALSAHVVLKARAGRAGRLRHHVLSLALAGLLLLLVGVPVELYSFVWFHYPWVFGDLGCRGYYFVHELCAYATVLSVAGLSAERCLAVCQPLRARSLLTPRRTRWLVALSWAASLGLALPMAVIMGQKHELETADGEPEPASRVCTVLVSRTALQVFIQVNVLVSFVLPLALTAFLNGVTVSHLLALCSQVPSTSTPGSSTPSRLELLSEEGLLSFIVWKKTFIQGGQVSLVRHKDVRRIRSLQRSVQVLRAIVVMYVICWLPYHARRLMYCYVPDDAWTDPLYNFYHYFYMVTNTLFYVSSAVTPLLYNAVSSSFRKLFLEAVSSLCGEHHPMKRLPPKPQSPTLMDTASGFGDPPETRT
Method in brief: (§1)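 Fresh membranes from 1321N1 cells stably expressing hNTS2 (DMEM, 10% FBS, G418). Nonspecific binding defined with 10^-5 M NT[8-13]. Filtration, γ-counting. IC50 converted to Ki via Cheng−Prusoff; mean of at least three experiments.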

[2] = biological target: Neurotensin receptor type 1 (Homo sapiens, UniProt P30989); assay: Displacement of 125I-[Tyr3]-NT from human NTS1 receptor expressed in CHOK1 cell membranes after 30 mins by gamma counting analysis
Sequence of Neurotensin receptor type 1 (P30989 whole entry): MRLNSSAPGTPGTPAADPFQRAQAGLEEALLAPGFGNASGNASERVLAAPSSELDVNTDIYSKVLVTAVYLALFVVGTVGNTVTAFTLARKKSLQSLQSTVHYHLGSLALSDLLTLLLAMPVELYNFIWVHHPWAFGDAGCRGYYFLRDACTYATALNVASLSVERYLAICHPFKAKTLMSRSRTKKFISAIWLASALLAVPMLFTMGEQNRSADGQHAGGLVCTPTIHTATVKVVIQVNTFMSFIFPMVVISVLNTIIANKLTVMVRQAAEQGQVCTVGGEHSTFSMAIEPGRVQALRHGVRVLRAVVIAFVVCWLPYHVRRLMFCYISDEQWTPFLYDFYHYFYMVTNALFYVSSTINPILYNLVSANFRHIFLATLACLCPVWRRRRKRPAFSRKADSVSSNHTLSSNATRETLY

[3] = Displacement of 125I-[Tyr3]-NT from HA-tagged human NTS1 R212E mutant receptor expressed in HEK293 cell membranes after 30 mins by gamma counting analysis
Method in brief: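 Membranes from HEK293 cells transfected with human HA-tagged NTS1-R212E (10 μg DNA, PEI), prepared fresh 48 h post-transfection. 50 μg membrane incubated with 130 pM 125I-[Tyr3]-NT in 50 mM Tris-HCl pH 7.5, 0.2% BSA with competitor 10^-11 to 10^-5 M, 30 min at 25 °C. Nonspecific binding defined with 10^-5 M NT[8-13]. Filtration, γ-counting. IC50 converted to Ki via Cheng−Prusoff; at least three experiments.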

[4] = species: Homo sapiens; assay: Selectivity ratio of Ki for human NTS1 receptor expressed in CHOK1 cell membranes to Ki for HA-tagged human NTS1 R212E mutant receptor expressed in HEK293 cell membranes; type: cell-based
Method in brief: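 Ki was taken on two receptors. WT: 15 μg CHO-K1 hNTS1 membrane with 45 pM 125I-[Tyr3]-NT. R212E: HEK293 cells transfected by PEI with HA-tagged hNTS1-R212E, membranes made 48 h later; 50 μg membrane with 130 pM tracer. Both ran in Tris-HCl pH7.5 with 0.2% BSA, 30 min at 25 °C, with filtration and γ-counting. IC50 was converted to Ki by Cheng–Prusoff, and the ratio taken as WT Ki over mutant Ki.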

[5] = species: Homo sapiens; assay: Selectivity ratio of Ki for human NTS1 receptor expressed in CHOK1 cell membrane to Ki for human NTS2 receptor expressed in human 1321N1 cell membranes; type: cell-based
[6] = biological target: T1, Neurotensin receptor type 2; assay: Displacement of 125I-[Tyr3]-NT from human NTS2 receptor
Method in brief: as §1, with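 “G418). 50 μg membrane incubated with 255 pM 125I-[Tyr3]-NT in 50 mM Tris-HCl pH 7.5, 0.2% BSA with competitor 10^-11 to 10^-5 M, 30 min at 25 °C.” for “G418).”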

| Ki [1] [µM] | Ki [2] [µM] | Ki [6] [µM] | Molecule | Ki [3] [µM] | Ratio Ki [4] | Ratio Ki [5] |
| --- | --- | --- | --- | --- | --- | --- |
| 0.619 | > 10 |  | CC[C@H](C)[C@H](NC(=O)C(CCCN)NC(=O)[C@@H]1CCCN1C(=O)[C@H](CCCCN)NC(=O)[C@@H](N)CCCCN)C(=O)N[C@@H](CC(C)C)C(=O)O (stereo partly drawn) (H-KKP[ξOrn]IL-OH) |  |  |  |
| 1.6 | > 10 |  | H-KKPEIL-OH | > 10 |  |  |
| 4.2 | > 10 |  | H-KKPDIL-OH | > 10 |  |  |
| 0.474 | 0.456 |  | H-KKPHIL-OH |  |  | 0.96 |
|  |  |  | CC[C@H](C)[C@H](NC(=O)[C@H](Cc1ccc(O)cc1)NC(=O)[C@@H]1CCCN1C(=O)[C@H](CCCNC(=N)N)NC(=O)[C@@H](N)CCCNC(=N)N)C(=O)N[C@@H](CC(C)C)C(=O)O | 0.00469 |  |  |
|  |  | 0.00095 | CC[C@H](C)[C@H](NC(=O)[C@H](Cc1ccc(O)cc1)NC(=O)[C@@H]1CCCN1C(=O)[C@H](CCCCN)NC(=O)[C@@H](N)CCCCN)C(=O)N[C@@H](CC(C)C)C(=O)O |  |  |  |

| Molecule | Ki [1] [µM] | Ki [2] [µM] | Ki [6] [µM] | Ki [3] [µM] | Ratio Ki [4] | Ratio Ki [5] |
| --- | --- | --- | --- | --- | --- | --- |
| CC[C@H](C)[C@H](NC(=O)[C@H](CCCCN)NC(=O)[C@@H]1CCCN1C(=O)[C@H](CCCCN)NC(=O)[C@@H](N)CCCCN)C(=O)N[C@@H](C[Si](C)(C)C)C(=O)O |  | 0.663 |  | 0.127 |  |  |
| H-KKPKIL-OH | 0.262 | 5.7 |  | 0.199 | 28.6 | 21.8 |
| CC[C@H](C)[C@H](NC(=O)[C@H](CCCCN)NC(=O)[C@@H]1CCCN1C(=O)[C@H](CCCCN)NC(=O)[C@@H](N)CCCCN)C(=O)N[C@H](C[Si](C)(C)C)C(=O)O | 0.067 |  |  |  | 5.22 | 9.9 |
